HUVEC inhibit: human endothelial cell proliferation inhibition; viability, % at 10 µM (by protocol); HUVEC proliferation, CellTiter-Glo luminescence, 72 h; stronger effect = lower value; actives 1.1% (n = 86,000);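 active = viability at or below 30%; inactive = viability above 30%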
Lung fibro prol: blocks proliferation of human lung fibroblasts. LL 47 human lung fibroblast viability, ATP luminescence; stronger effect = lower value. viability, % at 10 µM. actives 1.1% (n = 85,000);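 active = viability at or below 50% in the single dose screen; inactive = viability above 50%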;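 also: compound exposure lasted 72 h before the ATP readout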
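test system = LL 47 human lung fibroblasts | amount = 1,150 fibroblasts seeded per well | medium = 15% FBS in IMEM | times = overnight cell rest, 72 h compound treatment at 37 °C | measured by = CellTiter-Glo luminescence measuring cellular ATP | read-out = viability percentage against median untreated-cell control | benchmarks = cell-only wells, no compound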
ERb coact inh: ER-beta (human) coactivator binding inhibition; actives 1.3% (n = 86,000); inhibition, % at 25.6 µM; TR-FRET ER-beta LBD / SRC1-Cy5 peptide binding; receptor agonist-loaded with 1 µM estradiol; AID 633;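 active = compounds whose percent inhibition of the receptor-coactivator binding signal exceeds about 50% in the single-dose screen, limit read from the data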
ERa SRC1 inh: blocks coactivator binding to human estrogen receptor alpha | inhibition, % at 25.6 µM | AID 629 | TR-FRET ER-alpha LBD / SRC-1 peptide, estradiol-bound | actives 1.7% (n = 86,000); in the data active = inhibition above about 50%
Target sequence (P03372 whole entry, looked up, the tested form may be a part): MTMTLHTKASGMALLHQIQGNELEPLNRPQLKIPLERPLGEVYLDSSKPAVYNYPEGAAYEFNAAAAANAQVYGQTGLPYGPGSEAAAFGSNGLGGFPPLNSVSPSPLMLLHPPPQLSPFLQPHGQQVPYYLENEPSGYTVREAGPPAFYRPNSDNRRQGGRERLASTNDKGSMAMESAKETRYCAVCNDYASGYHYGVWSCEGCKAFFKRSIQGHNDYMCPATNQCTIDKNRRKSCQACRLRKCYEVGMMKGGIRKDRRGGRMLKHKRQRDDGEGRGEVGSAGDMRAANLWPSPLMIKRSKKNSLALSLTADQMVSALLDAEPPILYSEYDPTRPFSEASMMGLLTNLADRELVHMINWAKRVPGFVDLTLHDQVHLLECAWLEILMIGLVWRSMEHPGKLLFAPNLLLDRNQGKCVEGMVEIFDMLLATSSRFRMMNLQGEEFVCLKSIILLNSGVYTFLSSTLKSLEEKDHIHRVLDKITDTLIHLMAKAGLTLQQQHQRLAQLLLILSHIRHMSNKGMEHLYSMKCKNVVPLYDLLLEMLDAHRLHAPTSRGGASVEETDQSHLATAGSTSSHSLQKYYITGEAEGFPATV
H69AR inhibit: growth inhibitors of human H69AR lung tumor cells. actives 6% (n = 85,000). viability, % at 10 µM. H69AR lung tumor viability, ATP luminescence, 72 h; stronger effect = lower value;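 active = viability at or below 40%; inactive = viability above 40%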;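 also: multidrug resistant small cell line overexpressing MRP-1 efflux transporter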
ERa SRC1 pot: ER-alpha (human) coactivator binding potentiation; TR-FRET ERalpha-LBD/SRC-Cy5 coactivator binding, 2 h; 100 = basal binding, no effect; AID 639; actives 1.3% (n = 86,000); coactivator binding (% of control), % at 25.6 µM; in the data active = activity above about 200%;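 also: binding measured in presence of low estradiol as agonist stimulus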
Hits are given with their value; n = inactive; x = no result given; [ ] = dose if it differs, or a comment. This is a sample that favours compounds with a hit; in the whole collection about 9.2% have one here.

SMILES	HUVEC inhibit	Lung fibro prol	ERb coact inh	ERa SRC1 inh	H69AR inhibit	ERa SRC1 pot
Cc1noc(C)c1CSc1nnc2cc(C)c3ccccc3n12	n	n	n	n	n	n
COC(=O)c1cc2nc(-c3ccccc3)cc(C)n2n1	n	n	n	n	n	n
COc1ccccc1N1CCN(Cc2cc(Br)c(O)c3ncccc23)CC1	n	3.2	n	50.4[fluorescence artefact?]	19.7	n
COc1ccc(C(=O)N2CCN(c3cccc(Cl)c3)CC2)c(OC)c1	n	n	n	n	15	n
COC(=O)C1=C(O)/C(=C\c2ccc(CNC(=O)C(=O)Nc3ccc(C)cc3)o2)N=C1C	n	25	n	72[fluorescence artefact?]	25	n
Cc1nc(C)c(-c2csc(Nc3cccnc3)n2)s1	n	30.9	n	n	n	n
Cc1cc(OCC(=O)Nc2ccc3c(c2)OCCO3)ccc1Cl	n	n	n	n	n	n
CN1CC(c2ccccn2)C2(SC(=S)N(Cc3ccccc3)C2=O)C12C(=O)Nc1ccccc12 (configuration not stated)	n	n	n	n	n	n
O=C(Nc1ccc(Cl)cc1-c1nc2ccccc2s1)c1ccco1	n	n	n	n	30	n
COc1ccccc1C(=O)N1CCN(c2cccc(C(F)(F)F)c2)CC1	n	n	n	n	15	n
Cc1cc(C(=O)CN2C(=O)NC(c3ccccc3)(c3ccccc3)C2=O)c(C)n1Cc1ccccc1	n	n	n	n	n	n
Cc1nc(N)c(C#N)c(-c2ccccc2)c1C	n	n	n	n	n	n
CC1(C)CCN(Cc2ccccc2)C1CC#N (configuration not stated)	n	n	n	n	n	n
CCOC(=O)C1=C(N)n2c(s/c(=C/c3ccccc3)c2=O)=C(C(=O)OCC)C1c1ccccc1 (configuration not stated)	n	n	n	n	9.5	n
CN(c1ccccc1C(=O)O)S(=O)(=O)c1ccc2c3c(cccc13)C(=O)N2	n	n	62.2	56.5	n	n
O=c1oc2ccccc2n1CSC1=NCCS1	n	n	n	n	21	n
COC(=O)c1cn(CC(=O)N2CCCCCC2)c2ccccc12	n	n	n	n	n	n
CC(C)c1ccc(-c2c(C#N)c(N)nc(SCC(=O)N3CCCCCC3)c2C#N)cc1	n	n	n	n	n	260[fluorescence artefact?]
O=C(COC(=O)C1CC2C=CC1C2)NCc1ccco1 (configuration not stated)	n	n	57	72[fluorescence artefact?]	n	n
CNC(=O)c1nnn(Cc2ccccc2)c1NC(=O)C(F)(F)F	n	n	n	n	n	n
Brc1ccc(Nc2nc3ccccc3n3nnnc23)cc1	n	n	n	n	36	n
Cc1ccc(N2C(N)=C(C#N)C(c3ccsc3)C3=C2CC(C)(C)CC3=O)cc1 (configuration not stated)	n	n	n	n	n	n
Cc1oc2cc(O)ccc2c(=O)c1Oc1ccc2ccccc2c1	n	n	n	n	n	n
N#Cc1c(NCCCO)nc(-c2ccccc2)c2c1CCCC2	n	n	n	n	n	n
CCOC(=O)c1cnc2nc[nH]n2c1=O	n	n	n	n	n	n
SMILES	HUVEC inhibit	Lung fibro prol	ERb coact inh	ERa SRC1 inh	H69AR inhibit	ERa SRC1 pot
COc1cccc(C2=CC(c3cccs3)n3nnnc3N2)c1 (configuration not stated)	n	n	n	n	15	n
COc1ccccc1-c1nnc2sc(-c3cnccn3)nn12	n	n	65	52[fluorescence artefact?]	n	n
CCOC(=O)C1=C(CSc2nc(C)cc(C)c2C#N)OC(N)=C(C#N)C1c1ccccc1 (configuration not stated)	n	n	n	n	n	n
O=C(Nc1nc2c(Cl)cccc2s1)c1ccc(Br)o1	n	n	n	n	n	535[fluorescence artefact?]
Cn1c(-c2ccc3c(c2)OCO3)cnc1NCc1ccccc1	n	n	n	n	23.9	n
CCCc1nnc(SCc2ccc(OC)cc2)n1N	n	n	n	n	n	n
O=C(NCCCCCCNC(=O)c1ccc(Br)s1)c1ccc(Br)s1	n	n	58[fluorescence artefact?]	82[fluorescence artefact?]	n	417
CCC(C)n1c(SCC(=O)Nc2cc(C)on2)nc2ccccc2c1=O (configuration not stated)	n	n	n	n	26	n
Cc1cc(=O)[nH]c(SCC(=O)C23CC4CC(CC(C4)C2)C3)c1C#N	n	n	n	n	18	n
Cc1ccc(NC(=O)CSc2nnc(C)n2-c2ccccc2)cc1	n	n	n	n	n	n
CCn1c(=O)cc(C(=O)OC)sc1=Nc1ccc(F)c(F)c1	n	15.6	94.7[fluorescence artefact?]	n	0.7	n
O=C(NCCc1ccccc1)C1CCN(S(=O)(=O)c2cccnc2)CC1	n	n	n	58.5[fluorescence artefact?]	n	n
Cc1[nH]c2c(C)cccc2c(=O)c1Br	n	n	n	n	n	n
COc1ccccc1CN(Cc1cc2cc3c(cc2[nH]c1=O)OCCO3)Cc1nnnn1Cc1ccco1	n	n	n	n	n	n
COc1ccc(S(=O)NC2CCCCC2)c(OC)c1C (configuration not stated)	n	n	n	n	n	n
CCCOc1ccc(C(=O)C(CN2CCOCC2)c2ccccc2)cc1 (configuration not stated)	3.0	46	n	n	1.6	n
C=CCn1c(=O)/c(=C2/SC(C)=C(C)N2CC)s/c1=C1/C(=O)N(C)C(=S)N1c1ccccc1	n	n	n	n	n	n
COc1ccc(-c2csc(N(CC3CCCO3)C(=O)c3cccs3)n2)cc1 (configuration not stated)	n	n	n	n	n	n
CCc1nnc(NC(=O)CSc2nnc(-c3ccc(O)cc3)n2-c2ccccc2)s1	n	n	n	n	n	n
Cc1ccc(NC(=O)c2cnc3scc(C)n3c2=O)c(C)c1	n	n	n	50[fluorescence artefact?]	n	220
CN1CCc2c(sc3ncn4nc(-c5ccccc5O)nc4c23)C1	n	n	77[fluorescence artefact?]	94[fluorescence artefact?]	n	n
O=C(CSc1nc(-c2ccc(F)cc2)cs1)NC(=O)NCc1ccco1	n	n	n	53	n	n
O=C(CSc1nnc(-c2cccs2)n1-c1ccccc1)N1CCCc2ccccc21	n	n	n	n	n	889[fluorescence artefact?]
O=C(CN(c1ccc(F)cc1)S(=O)(=O)c1ccc2c(c1)OCCO2)Nc1ccccc1	n	n	n	n	n	n
CCOc1cccc(=O)c2c(C)n(C)c(C)c12	n	x	n	n	n	n
COc1ccc2[nH]c3nc(SCc4nnc(-c5ccccc5)o4)nnc3c2c1	n	n	52[fluorescence artefact?]	85[fluorescence artefact?]	9.3	n
CN1CC(c2ccccc2)C2(SC(=S)N(Cc3ccco3)C2=O)C12C(=O)Nc1ccccc12 (configuration not stated)	n	n	n	n	1.6	n
O=S(=O)(Nc1ncnc2sc3c(c12)CCC3)c1ccc2ccccc2c1	n	n	53	n	n	n
CCn1c(NC(=O)c2cccs2)nc2ccccc21	n	n	n	n	33	n
CCOC(=O)Cn1nnnc1CN(Cc1ccccc1)Cc1cc2cc(CC)ccc2[nH]c1=O	n	n	n	n	n	n

Bioassay records from PubChem BioAssay.
